Laboratory results: ChEMBL document CHEMBL1135411, “Design and synthesis of a novel series of 1,2-disubstituted cyclopentanes as small, potent potentiators of 2-amino-3-(3-hydroxy-5-methyl-isoxazol-4-yl)propanoic acid (AMPA) receptors” (J Med Chem, 2002)

target: T1, Glutamate receptor 4 (Homo sapiens, UniProt P48058); assay: Potentiation of responses mediated by 100 uM L-glutamate in transfected HEK293 cells expressing human homomeric iGluR4 flip receptors.; type: functional, cell-based
How it was run: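 Calcium influx was measured in confluent HEK293 cells stably expressing human homomeric iGluR4 flip, loaded 60 min with 20 µM Fluo3-AM in HEPES buffer (pH 7.1-7.3, 5 mM Ca2+). Compound at several concentrations preceded 100 µM glutamate by 5 min. Fluorescence was read before and 3 min after glutamate. Responses were scaled to 100 µM cyclothiazide, and EC50 was taken as the mean of at least three experiments.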

T1 sequence (P48058 whole entry): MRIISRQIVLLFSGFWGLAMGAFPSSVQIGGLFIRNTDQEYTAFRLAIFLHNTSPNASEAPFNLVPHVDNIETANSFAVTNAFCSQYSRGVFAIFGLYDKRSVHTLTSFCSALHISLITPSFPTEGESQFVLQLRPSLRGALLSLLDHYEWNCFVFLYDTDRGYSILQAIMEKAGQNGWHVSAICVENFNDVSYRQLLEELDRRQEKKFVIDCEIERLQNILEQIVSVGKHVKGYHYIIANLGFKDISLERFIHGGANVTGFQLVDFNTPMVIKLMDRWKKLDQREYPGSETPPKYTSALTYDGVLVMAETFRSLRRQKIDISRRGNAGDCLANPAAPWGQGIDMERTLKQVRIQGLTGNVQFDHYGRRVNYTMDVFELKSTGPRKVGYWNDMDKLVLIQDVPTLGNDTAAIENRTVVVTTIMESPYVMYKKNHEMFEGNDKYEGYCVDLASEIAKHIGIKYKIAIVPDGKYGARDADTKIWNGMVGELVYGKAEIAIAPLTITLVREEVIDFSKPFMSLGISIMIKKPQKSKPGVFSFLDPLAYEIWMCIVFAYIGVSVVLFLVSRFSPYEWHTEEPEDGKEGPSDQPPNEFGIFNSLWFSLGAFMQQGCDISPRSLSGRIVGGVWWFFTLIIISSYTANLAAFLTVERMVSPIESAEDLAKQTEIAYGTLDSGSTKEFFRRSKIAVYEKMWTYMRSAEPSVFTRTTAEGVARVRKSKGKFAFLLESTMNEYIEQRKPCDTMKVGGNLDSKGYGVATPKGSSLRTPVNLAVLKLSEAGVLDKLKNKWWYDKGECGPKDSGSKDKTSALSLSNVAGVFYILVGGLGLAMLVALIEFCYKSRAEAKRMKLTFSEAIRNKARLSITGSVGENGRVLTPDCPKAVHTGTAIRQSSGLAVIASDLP

| EC50 [nM] | Structure (SMILES) |
| --- | --- |
| 621 | CC(C)S(=O)(=O)N[C@@H]1CCC[C@@H]1c1cccc(F)c1 (racemic) |
| 434 | Cc1ccc([C@H]2CCC[C@H]2NS(=O)(=O)C(C)C)cc1 (racemic) |
| 551 | CC(C)S(=O)(=O)N[C@H]1CCC[C@@H]1c1ccccc1 |
| 32.8 | CC(C)S(=O)(=O)N[C@H]1CCC[C@@H]1c1ccc(I)cc1 |
| 93.1 | CC(C)S(=O)(=O)N[C@H]1CCC[C@@H]1c1ccc(I)cc1 (racemic) |
| 281 | CC(C)S(=O)(=O)N[C@@H]1CCC[C@@H]1c1cc(F)cc(F)c1 (racemic) |
| 403 | CC(C)S(=O)(=O)N[C@@H]1CCC[C@@H]1c1ccc(C#N)cc1 |
| 190 | CC(C)S(=O)(=O)N[C@@H]1CCC[C@@H]1c1ccc([N+](=O)[O-])cc1 (racemic) |
| 68 | CC(C)S(=O)(=O)N[C@@H]1CCC[C@@H]1c1ccc(Br)cc1 |
| 45.8 | CC(C)S(=O)(=O)N[C@@H]1CCC[C@@H]1c1ccc(I)cc1 (racemic) |
| 82.1 | CC(C)S(=O)(=O)N[C@H]1CCC[C@@H]1c1ccc(Br)cc1 |
| 118 | CC(C)S(=O)(=O)N[C@@H]1CCC[C@@H]1c1cc(F)cc(F)c1 |
| 22.6 | CC(C)S(=O)(=O)N[C@@H]1CCC[C@@H]1c1ccc(I)cc1 |
| 130 | CC(C)S(=O)(=O)N[C@H]1CCC[C@@H]1c1ccc(Br)cc1 (racemic) |
| 247 | CC(C)S(=O)(=O)N[C@@H]1CCC[C@@H]1c1ccc(Cl)cc1 (racemic) |
| 147 | CC(C)S(=O)(=O)N[C@@H]1CCC[C@@H]1c1ccc(Br)cc1 (racemic) |
| 1100 | CC(C)S(=O)(=O)N[C@@H]1CCC[C@@H]1c1ccc(F)c(F)c1 (racemic) |
| 1740 | CC(C)S(=O)(=O)N[C@@H]1CCC[C@@H]1c1ccccc1 |

target: T1, Glutamate receptor 4; assay: % potentiation of responses mediated by 100 uM L-glutamate in human transfected HEK293 cells expressing homomeric iGluR4 flip receptors at a dose of 3 uM.; type: functional, cell-based
How it was run: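 HEK293 cells stably expressing human iGluR4 flip, as confluent monolayers, loaded 60 min with 20 µM Fluo3-AM in HEPES-buffered saline (5 mM CaCl2, pH 7.1-7.3), then washed. Compound was added 5 min before 100 µM glutamate. Fluorescence was read just before glutamate and 3 min after. Potentiation at 3 µM, the highest dose tested, was expressed relative to 100 µM cyclothiazide (n = 1).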

| Potentiation [%] | Structure (SMILES) |
| --- | --- |
| 6 | CC(C)S(=O)(=O)N[C@@H]1CCC[C@H]1c1ccccc1 |
| 17 | CC(C)S(=O)(=O)N[C@H]1CCC[C@H]1c1ccc(C#N)cc1 |
| 57 | CC(C)S(=O)(=O)N[C@@H]1CCC[C@@H]1c1ccc(F)cc1 (racemic) |
| 2 | CC(C)S(=O)(=O)N[C@@H]1CCC[C@H]1c1ccc(Br)cc1 |
| 70 | CC(C)S(=O)(=O)N[C@H]1CCC[C@@H]1c1ccccc1 (racemic) |
| 48 | CC(C)S(=O)(=O)N[C@@H]1CCC[C@@H]1c1ccccc1 (racemic) |
| 0 | CC(CNS(=O)(=O)C(C)C)c1ccccc1 (racemic) |
| 12 | CC(C)S(=O)(=O)N[C@@H]1CCC[C@H]1c1ccc(I)cc1 |
| 34 | CC(C)S(=O)(=O)N[C@H]1CCC[C@H]1c1ccc(I)cc1 |
| 2 | CC(C)S(=O)(=O)N[C@H]1CCC[C@H]1c1ccccc1 |
| 27 | CC(C)S(=O)(=O)N[C@H]1CCC[C@H]1c1ccc(Br)cc1 |
| 5 | CC(C)S(=O)(=O)N[C@H]1CCC[C@H]1c1cc(F)cc(F)c1 |
| 26 | CC(CNS(=O)(=O)C(C)C)c1ccc(Br)cc1 (racemic) |
